pIC50: −log10 of the molar value.
Tests used:
[1] = target: T1, DNA topoisomerase 1 (Homo sapiens) (UniProt P11387); assay: (§1) Inhibition of recombinant human topoisomerase 1-mediated DNA relaxation expressed in Saccharomyces cerevisiae TopI null strain RS190 at 40 uM using negatively supercoiled pUC18 as substrate pretreated with enzyme for 15 mins followed by substrate addition measured after 3 mins by agarose gel electrophoresis
T1 sequence (whole entry): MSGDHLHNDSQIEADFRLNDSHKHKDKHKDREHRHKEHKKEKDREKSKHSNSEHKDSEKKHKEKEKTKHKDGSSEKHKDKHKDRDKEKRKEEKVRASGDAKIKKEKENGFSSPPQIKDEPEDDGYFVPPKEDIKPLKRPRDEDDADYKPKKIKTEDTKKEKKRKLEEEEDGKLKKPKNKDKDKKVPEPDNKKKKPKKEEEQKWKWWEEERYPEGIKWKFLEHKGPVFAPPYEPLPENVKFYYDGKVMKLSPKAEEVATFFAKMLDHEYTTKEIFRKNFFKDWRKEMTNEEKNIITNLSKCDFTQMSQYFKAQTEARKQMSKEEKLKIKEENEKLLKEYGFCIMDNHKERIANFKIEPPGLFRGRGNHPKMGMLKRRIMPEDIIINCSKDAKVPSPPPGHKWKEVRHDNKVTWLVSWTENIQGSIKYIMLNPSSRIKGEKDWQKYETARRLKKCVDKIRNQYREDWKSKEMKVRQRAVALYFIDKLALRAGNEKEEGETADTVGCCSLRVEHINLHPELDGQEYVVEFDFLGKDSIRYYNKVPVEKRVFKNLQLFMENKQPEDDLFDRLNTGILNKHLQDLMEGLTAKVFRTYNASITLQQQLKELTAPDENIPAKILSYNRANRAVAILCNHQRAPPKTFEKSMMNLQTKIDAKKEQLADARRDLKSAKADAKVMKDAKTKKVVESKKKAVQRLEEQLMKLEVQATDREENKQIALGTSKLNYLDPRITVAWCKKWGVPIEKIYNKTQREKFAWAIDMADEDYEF
In short: (§2)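 Human TopI was expressed from pHT143 (GAL promoter) in yeast RS190 and affinity-purified. Reactions used 110 ng/µL TopI and 0.5 µg supercoiled pUC18 in 20 µl buffer (20 mM Tris–HCl, 0.1 mM Na2EDTA, 10 mM MgCl2, 50 µg/mL acetylated BSA, 150 mM KCl, pH 7.5). Drug was mixed with enzyme before DNA was added, and reactions were stopped with SDS. Products were resolved on 1% agarose in TBE and stained with gel red.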

[2] = target: T1, DNA topoisomerase 1 (Homo sapiens); assay: as §1, with “60” for “40”; in short: as §2
[3] = target: T1, DNA topoisomerase 1 (Homo sapiens); assay: as §1, with “20” for “40”; in short: as §2
[4] = target: T1, DNA topoisomerase 1 (Homo sapiens); assay: as §1, with “10” for “40”; in short: as §2
A549 = assay: Antiproliferative activity against human A549 cells after 48 hrs by CCK-8 assay; format: functional, cell-based; settings: A549, 48 h
In short: (§3)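 Cells seeded at 2-4 x 10^3 per well and grown overnight in 0.1 mL medium with 10% FBS at 37 °C under 5% CO2. Drugs were added on day 2 and cells incubated 48 h. CCK-8 was then added for 2 h at 37 °C and absorbance read at 450 nm. IC50 values were reported.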

MRC5 = assay: Antiproliferative activity against human MRC5 cells after 48 hrs by CCK-8 assay; format: cell-based; settings: MRC5, 48 h; in short: as §3
[5] = target: T1, DNA topoisomerase 1 (Homo sapiens); assay: as §1, with “80” for “40”; in short: as §2
SK-OV-3 = assay: Antiproliferative activity against human SKOV3 cells after 48 hrs by CCK-8 assay; format: functional, cell-based; settings: SK-OV-3, 48 h; in short: as §3
[6] = target: T1, DNA topoisomerase 1 (Homo sapiens); assay: as §1, with “80” for “40”, “1 min” for “3 mins”; in short: as §2
[7] = target: T1, DNA topoisomerase 1 (Homo sapiens); assay: as §1, with “80” for “40”, “15 secs” for “3 mins”; in short: as §2
HEK293 = assay: Antiproliferative activity against human HEK293 cells after 48 hrs by CCK-8 assay; settings: HEK293, 48 h

Row | Compound | inhibition [1] | inhibition [2] | inhibition [3] | inhibition [4] | pIC50 (A549) | pIC50 (MRC5) | inhibition [5] | pIC50 (SK-OV-3) | inhibition [6] | inhibition [7] | pIC50 (HEK293)
1 | S=P(c1ccccc1)(c1ccccc1)c1cccc2c1N[C@H](c1ccc3ccccc3c1)C[C@@H]2c1ccccc1 | 19% | 28% | 16% | 15% | 6.57 | < 4.30 | 76% | < 4.30 | 76% | 76% | < 4.30
2 | c1ccc([C@H]2C[C@@H](c3ccccc3)Nc3c2cccc3P(c2ccccc2)c2ccccc2)cc1 | 0% | 0% | 0% | 0% | 6.22 | < 4.30 | 85% | < 4.30 | 85% | 85% | < 4.30
3 | Cc1ccc([C@H]2C[C@@H](c3ccccc3)Nc3c2cccc3P(c2ccccc2)c2ccccc2)cc1 | 17% | 22% | 16% | 0% | 6.96 | < 4.30 | 76% | < 4.30 | 79% | 80% | < 4.30
4 | Fc1ccc([C@H]2C[C@@H](c3ccc(F)cc3)Nc3c2cccc3P(c2ccccc2)c2ccccc2)cc1 | 0% | 20% | 0% | 0% | 7.10 | < 4.30 | 75% | < 4.30 | 75% | 78% | < 4.30
5 | S=P(c1ccccc1)(c1ccccc1)c1cccc2c1N[C@H](c1ccccc1)C[C@@H]2c1ccccc1 | 0% | 0% | 0% | 0% | 6.80 | < 4.30 | 76% | < 4.30 | 81% | 81% | < 4.30

From ChEMBL document CHEMBL4196061, “Novel topoisomerase I inhibitors. Syntheses and biological evaluation of phosphorus substituted quinoline derivates with antiproliferative activity” (Eur J Med Chem, 2018)
